Active and inactive are the calls of the source.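 How the source made its calls, unless noted: active means fluorescence slope higher than the sample average by over 3 SD (cut at about -0.22 in these data, passing the limit was not always enough); inactive means the rest.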

Assay [1] is described as follows: inhibitors of TNFa-induced NFkB p65 translocation, primary screen, imaging, HUVEC, MLSMR starter and 10KST1 sets (AID 438;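 active means inhibition above 20% together with a positive visual image hit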;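 further: compound added about 3h40 before a 20 min TNFalpha stimulation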;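 on inhibition: signal is the nuclear over cytoplasmic p65 intensity ratio per well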). As to conditions: HUVEC TNFa-induced p65 nuclear translocation; cell count: measured here: nuclei count (cytotoxicity indicator), at 2.08 µM; inhibition: at 2 µM, stronger effect = higher value, 0% TNFa-plus-vehicle, 100% no-TNFa wells.
A short description of assay [2]: inhibitors of mutant huntingtin aggregation, primary screen, imaging, exon1htt(103Q)mCFP cells, high-content imaging (AID 483;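 active means visual image review flags a hit and inhibition of aggregation exceeds 20%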;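 further: compound exposure lasted 3 days before fixation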;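 on nuclei count: percent of the per-plate median nuclei count of sample wells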). As to conditions: exon1htt(103Q)mCFP cell line, aggregate imaging, at 2 µM; inhibition of aggregation: stronger effect = higher value; nuclei count: measured here: cell count, toxicity.
Assay [3] is described as follows: inhibitors of E-selectin induction by TNFa, primary screen, imaging, HUVEC, immunofluorescence, MLSMR starter and 10KST1 sets (AID 487;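 active means visually confirmed hit in the image check and inhibition above 20%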;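 on inhibition: signal is fraction of cell area covered by stained E-selectin grains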;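 on nuclei count: 100% = median nuclei count of all wells on the same plate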). As to conditions: HUVEC TNFalpha-induced E-selectin immunofluorescence imaging, at 2 µM; inhibition: stronger effect = higher value; nuclei count: measured here: cell number, toxicity.
The target of assay [4] is Voltage-gated potassium channel subunit beta-2 (Rattus norvegicus) (UniProt P62483). Briefly: KvBeta enzyme negative modulators, primary screen, biochemical, NADPH fluorescence (AID 622).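 Further: slope of raw intensity against log time taken from 70 to 1610 s.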 As to conditions: recombinant KvBeta, 4-cyanobenzaldehyde reduction, at 10 µM, stronger effect = higher value.
The target is the same in assay [5]. The assay is described as follows: KvBeta positive modulators, primary screen, biochemical, NADPH fluorescence (AID 623;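 active means NADPH fluorescence slope more negative than the mean of all samples by about 3 SD, 99.7% confidence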;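 further: fluorescence intensity change per second fitted from 20 to 320 s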). As to conditions: Recombinant KvBeta, NADPH fluorescence decrease slope, 10 min; at 10 µM; stronger effect = lower value.
Assay [6] concerns the target Muscarinic acetylcholine receptor M4 (Homo sapiens) (UniProt P08173). Briefly: compounds altering M4/GIRK thallium flux, either direction, primary screen, M4 allosteric agonist project, cell-based, HEK293 M4/GIRK, BTC-AM (AID 625;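 active means fluorescence slope after compound addition differing from the mean of all tested samples at 99.7% confidence, mostly higher but some lower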;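 further: thallium influx through GIRK channels coupled to M4 in HEK293 cells with BTC-AM dye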). As to conditions: at 10 µM, actives lie on both sides. The gist of the method: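 System: HEK293 cells with M4 receptor and GIRK channels | Incubation: Cells overnight at 37 °C, BTC-AM loading 1 h, reads 2 min total | Technique: Kinetic BTC-AM fluorescence sampled at 1 Hz, 10 s pre-addition baseline | Measure: Post-addition slope, 15–24 s, of baseline-normalized fluorescence | Control set: Carbachol positive, DMSO negative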

Assay [7] can be described thus: inhibitors of Sendai virus-induced IRF3 signaling, primary screen, TLR/RLR signaling modifier project, cell-based, Sendai virus stimulus, luciferase, 10K MLSCN set (AID 602276;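 active means inhibition at or above 50% at 10 µM; inactive means inhibition below 50%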;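 further: firefly luciferase from ISG56 promoter only with Renilla not read in this screen; 0% = Sendai virus plus DMSO and 100% = medium plus DMSO without virus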). As to conditions: HEK293 RL24 IRF3 luciferase reporter, at 10 µM, stronger effect = higher value. (In general: Reporter assays use an easily measured gene product as a stand-in for the process of interest.)

Assay [8] can be described thus: inhibitors of poly I:C-induced TLR3 signaling, primary screen, cell-based, poly I:C stimulus, luciferase, 10K MLSCN set (AID 602277;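 active means inhibition of the reporter signal at or above 50%; inactive means inhibition below 50%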). As to conditions: HEK293-TLR3 RL24 IRF3 luciferase reporter, at 10 µM, stronger effect = higher value.

Sequence of Voltage-gated potassium channel subunit beta-2 (Rattus norvegicus) (P62483 whole entry, looked up): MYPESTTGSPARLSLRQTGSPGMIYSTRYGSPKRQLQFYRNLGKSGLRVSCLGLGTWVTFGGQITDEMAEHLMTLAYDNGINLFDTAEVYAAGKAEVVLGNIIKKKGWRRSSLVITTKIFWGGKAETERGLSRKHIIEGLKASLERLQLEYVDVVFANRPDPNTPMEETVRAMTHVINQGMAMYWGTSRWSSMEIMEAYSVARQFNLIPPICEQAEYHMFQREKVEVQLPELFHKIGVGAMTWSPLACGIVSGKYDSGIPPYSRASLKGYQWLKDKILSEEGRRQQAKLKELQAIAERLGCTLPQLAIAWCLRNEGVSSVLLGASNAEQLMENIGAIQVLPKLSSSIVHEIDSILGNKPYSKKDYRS
Sequence of Muscarinic acetylcholine receptor M4 (Homo sapiens) (P08173 whole entry, looked up): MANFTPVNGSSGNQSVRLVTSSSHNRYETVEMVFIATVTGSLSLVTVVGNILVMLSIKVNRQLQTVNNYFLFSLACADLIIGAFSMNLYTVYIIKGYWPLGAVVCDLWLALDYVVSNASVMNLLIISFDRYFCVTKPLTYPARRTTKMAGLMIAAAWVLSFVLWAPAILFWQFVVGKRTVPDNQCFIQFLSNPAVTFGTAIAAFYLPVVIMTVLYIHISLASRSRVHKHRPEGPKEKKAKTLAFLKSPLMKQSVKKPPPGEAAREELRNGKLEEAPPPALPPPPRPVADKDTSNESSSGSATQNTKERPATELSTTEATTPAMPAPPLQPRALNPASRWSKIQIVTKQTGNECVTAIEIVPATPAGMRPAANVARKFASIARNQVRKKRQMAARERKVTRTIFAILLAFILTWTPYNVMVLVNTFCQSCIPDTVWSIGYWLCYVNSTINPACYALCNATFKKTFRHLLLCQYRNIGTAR

For orientation: inhibition means the relative decrease from the control value, in per cent. With `COC(=O)C1(C)NC(c2ccco2)C2C(=O)N(c3ccc(C)cc3)C(=O)C21` (stereo not drawn), the cell count in assay [1] worked out at 560. The inhibition in assay [1] was -17.5% (inactive); in assay [3], -40.3% (inactive); in assay [7] it was 14.7% (inactive); in assay [8], 17.2% (inactive). For the same compound, the inhibition of aggregation in assay [2] was -8.7% (inactive). Further, the nuclei count in assay [2] came to 113%; in assay [3], 114%. For the same compound, the fluorescence slope in assay [4] is -0.318 (inactive); in assay [6], 0.00521 (inactive). In addition, the NADPH fluorescence slope in assay [5] was -3.5e-05 (inactive).

As for `CN1C(=O)C2(NCCc3c2[nH]c2ccccc32)c2ccccc21` (stereo not drawn), the cell count in assay [1] was 583. The inhibition in assay [1] was 0.7% (inactive); in assay [3], -4.8% (inactive); in assay [7], 20% (inactive); in assay [8], 34.7% (inactive). Also, the inhibition of aggregation in assay [2] is -4.1% (inactive). Further, the nuclei count stood at 99.3% in assay [2] and 90.7% in assay [3]. Moreover, the fluorescence slope in assay [4] is -0.482 (inactive); in assay [6] it was 0.00214 (inactive). The NADPH fluorescence slope in assay [5] was -0.000314 (inactive).

`CN1CC[n+]2cnc3ccccc3c21`: in assay [1], the cell count is 600. Besides, the inhibition is 1.2% (inactive) in assay [1], -9.4% (inactive) in assay [3], 16.8% (inactive) in assay [7] and 19.3% (inactive) in assay [8]. Further, in assay [2], the inhibition of aggregation was -17.8% (inactive). Also, the nuclei count in assay [2] was found to be 103%; in assay [3], 122%. The figures for the fluorescence slope in assay [4] and in assay [6] were -0.585 (inactive) and 0.00403 (inactive), respectively. Also, the NADPH fluorescence slope in assay [5] was -8.5e-05 (inactive).

Consider `Cc1ccc(CSc2nc3c(c(=O)[nH]2)C(c2ccncc2)C2=C(CCCC2=O)N3)cc1` (stereo not drawn), for which the cell count in assay [1] is 518. For the same compound, the inhibition in assay [1] is -16.7% (inactive); in assay [3], -14.5% (inactive); in assay [7], 21.7% (inactive); in assay [8] it was 15.5% (inactive). Besides, in assay [2], the inhibition of aggregation is 3.6% (inactive). Also, the nuclei count in assay [2] worked out at 79.3%; in assay [3], 87.2%. Also, the fluorescence slope was -0.457 (inactive) in assay [4] and 0.00543 (inactive) in assay [6]. Also, in assay [5], the NADPH fluorescence slope was -3.5e-05 (inactive).

As for `CCOC(=O)c1c(NC(=O)CSc2nnc(-c3ccc(OC)cc3)o2)sc2c1CCC2`, the cell count in assay [1] came out at 705. In addition, the inhibition in assay [1] is -10.9% (inactive); in assay [3] it was -10.2% (inactive); in assay [7], 0.872% (inactive); in assay [8], 5.8% (inactive). Also, the inhibition of aggregation in assay [2] was -10.3% (inactive). In addition, the nuclei count in assay [2] amounted to 113%; in assay [3], 91.1%. Further, the results for the fluorescence slope in assay [4] and in assay [6] were -0.56 (inactive) and 0.0094 (inactive), respectively. In assay [5], the NADPH fluorescence slope is -9.6e-07 (inactive).

Consider `O=C(CSc1nnc(-c2cccnc2)o1)Nc1ccccn1`, for which the cell count in assay [1] is 328. The inhibition was 3.2% (inactive) in assay [1], -60.6% (inactive) in assay [3], -56.5% (inactive) in assay [7] and -126% (inactive) in assay [8]. For the same compound, the inhibition of aggregation in assay [2] was 7.3% (inactive). Besides, the nuclei count is 99.4% in assay [2] and 131% in assay [3]. Moreover, the fluorescence slope in assay [4] was -0.317 (inactive); in assay [6], 0.0082 (inactive). Moreover, in assay [5], the NADPH fluorescence slope is 5.1e-06 (inactive).

As to `O=C(CP(=O)(CO)CO)c1ccc(Cl)cc1`, the cell count in assay [1] worked out at 863. For the same compound, the inhibition in assay [1] is -2.9% (inactive); in assay [3] it was 2.9% (inactive); in assay [7] it was 3.99% (inactive); in assay [8] it was 14.2% (inactive). Also, in assay [2], the inhibition of aggregation was 18.9% (inactive). In addition, the nuclei count in assay [2] amounted to 119%; in assay [3] it was 126%. Besides, the fluorescence slope in assay [4] was -0.536 (inactive); in assay [6], 0.00425 (inactive). For the same compound, the NADPH fluorescence slope in assay [5] is 4.7e-05 (inactive).

For `CN(C)c1ccc(CNC2CC(C)(C)NC(C)(C)C2)cc1`, the cell count in assay [1] is 334. Besides, the inhibition is 2.4% (inactive) in assay [1], 20.8% (inactive) in assay [3], -0.582% (inactive) in assay [7] and 16.7% (inactive) in assay [8]. Besides, in assay [2], the inhibition of aggregation was -12.5% (inactive). Also, the nuclei count was 106% in assay [2] and 91.1% in assay [3]. Moreover, the fluorescence slope was -0.584 (inactive) in assay [4] and 0.00412 (inactive) in assay [6]. Also, in assay [5], the NADPH fluorescence slope was -4.8e-05 (inactive).

In the case of `CC(C)(C)NC(=O)Cn1nnc(-c2cccs2)n1`, the cell count in assay [1] was 238. Further, the inhibition in assay [1] was 6.4% (inactive); in assay [3] it was -3.4% (inactive); in assay [7], 1.59% (inactive); in assay [8], -13% (inactive). The inhibition of aggregation in assay [2] was 23.3% (inactive). In addition, the values for the nuclei count in assay [2] and in assay [3] were 99% and 85.2%, respectively. The fluorescence slope in assay [4] is -0.508 (inactive); in assay [6], 0.00413 (inactive). Further, the NADPH fluorescence slope in assay [5] is -1.3e-05 (inactive).

On to `Cn1nnnc1SCC(=O)NCc1ccco1`, for which the cell count in assay [1] turned out to be 467. The inhibition is 4.6% (inactive) in assay [1], -60.2% (inactive) in assay [3], -10.5% (inactive) in assay [7] and -15.1% (inactive) in assay [8]. Also, the inhibition of aggregation in assay [2] was -7.3% (inactive). Moreover, the nuclei count in assay [2] is 133%; in assay [3], 172%. In addition, the fluorescence slope in assay [4] is -0.443 (inactive); in assay [6] it was 0.00818 (inactive). Moreover, in assay [5], the NADPH fluorescence slope is 0.000107 (inactive).

With `Clc1ccccc1OCc1nn2c(-c3ccncc3)nnc2s1`, the cell count in assay [1] came to 352. The inhibition in assay [1] was 2.6% (inactive); in assay [3], -23.5% (inactive); in assay [7] it was 8.19% (inactive); in assay [8], -3.24% (inactive). Further, in assay [2], the inhibition of aggregation is 35.5% (inactive). Further, the nuclei count in assay [2] came out at 91.1%; in assay [3], 118%. In addition, the fluorescence slope is -0.298 (inactive) in assay [4] and 0.00567 (inactive) in assay [6]. Further, the NADPH fluorescence slope in assay [5] was -6.4e-05 (inactive).

In the case of `CCOC(=O)NC(c1ccccc1)C1CCCCC1=O` (stereo not drawn), the cell count in assay [1] is 486. For the same compound, the inhibition in assay [1] was -3.4% (inactive); in assay [3] it was -25.5% (inactive); in assay [7] it was 14.4% (inactive); in assay [8], 18.4% (inactive). In assay [2], the inhibition of aggregation is -0.1% (inactive). The nuclei count in assay [2] amounted to 103%; in assay [3], 105%. Moreover, the fluorescence slope was -0.565 (inactive) in assay [4] and 0.00674 (inactive) in assay [6]. For the same compound, the NADPH fluorescence slope in assay [5] was 1e-05 (inactive).

In the case of `COc1ccc(CCNS(=O)(=O)c2ccc3c(c2)CCN3C(=O)CCC(=O)O)cc1OC`, the cell count in assay [1] was 620. The inhibition in assay [1] was -6.5% (inactive); in assay [3], -14.5% (inactive); in assay [7] it was 12.6% (inactive); in assay [8] it was 21.5% (inactive). Also, in assay [2], the inhibition of aggregation was 0.9% (inactive). In addition, the results for the nuclei count in assay [2] and in assay [3] were 125% and 121%, respectively. The fluorescence slope is -0.553 (inactive) in assay [4] and 0.00473 (inactive) in assay [6]. Also, in assay [5], the NADPH fluorescence slope is 7.1e-06 (inactive).
